Published values collected from several papers.
Each line is one published result; the experiments were not run side by side.

The EC50 of `CSCC[C@H](NC(=O)[C@H](CCC(=O)O)NC(=O)[C@@H]1CCCN1C(=O)[C@@H](NC(=O)[C@@H]1CCCN1)[C@@H](C)O)C(=O)N[C@@H](CCCNC(=N)N)C(=O)N[C@@H](CCC(=O)O)C(=O)N[C@@H](CCCCN)C(=O)N[C@@H](CC(C)C)C(=O)N[C@H]1CSSC[C@@H]2NC(=O)[C@@H](NC(=O)[C@H](Cc3ccc(O)cc3)NC(=O)[C@H](CCCNC(=N)N)NC(=O)[C@H](C)NC(=O)[C@@H]3CCCN3C(=O)[C@H](CC(N)=O)NC(=O)[C@@H](NC(=O)[C@H](C)NC(=O)[C@H](C)NC(=O)[C@H](C)N)[C@@H](C)O)CSSC[C@H](NC(=O)CNC(=O)[C@H](CO)NC(=O)[C@H](CC(C)C)NC2=O)C(=O)N[C@@H]([C@@H](C)O)C(=O)N[C@@H](CCC(N)=O)C(=O)N[C@@H](CCC(N)=O)C(=O)N[C@@H](CC(=O)O)C(=O)N[C@@H](CC(C)C)C(=O)N[C@@H](CC(C)C)C(=O)N[C@@H]([C@@H](C)O)C(=O)N[C@@H](CC(C)C)C(=O)N[C@H](C(=O)N2CCC[C@H]2C(=O)N[C@@H](Cc2ccc(O)cc2)C(=O)O)CSSC[C@@H](C(=O)NCC(=O)NCC(=O)N2CCC[C@H]2C(=O)N[C@@H](CCCNC(=N)N)C(=O)N[C@@H](Cc2c[nH]c3ccccc23)C(=O)N[C@@H](CO)C(=O)N[C@H](C(=O)N[C@@H](CCC(=O)O)C(=O)N[C@@H](C)C(=O)O)[C@@H](C)O)NC(=O)[C@H](C(C)C)NC(=O)[C@H](CCCNC(=N)N)NC(=O)[C@H](C(C)C)NC(=O)[C@H](CC(C)C)NC(=O)[C@H](C)NC(=O)[C@H](CCCNC(=N)N)NC(=O)[C@H](C(C)C)NC(=O)[C@H](Cc2ccccc2)NC(=O)[C@H](Cc2c[nH]cn2)NC(=O)[C@H](Cc2c[nH]cn2)NC(=O)CNC1=O` is reported as 0.0166 nM (Relaxin receptor 2 (RXFP2, Homo sapiens, UniProt Q8WXD0); cAMP, agonist).
`CCn1cncc1Cn1c(CN2CCC(c3cccc(OCc4ccc(F)cc4F)n3)CC2)nc2ccc(C(=O)O)cc21` gave an EC50 of 0.09 nM (Glucagon-like peptide 1 receptor (GLP1R, Homo sapiens, UniProt P43220, L260F); cAMP, agonist, TR-FRET).
With `COc1cc(-c2cc3c(cc2C)C(=O)Nc2cc(CC(=O)Nc4ccc(N5CCOCC5)cc4)ccc2N3)ccc1[N+](=O)[O-]` the IC50 was 64.4 nM (Serine/threonine-protein kinase Chk1 (CHEK1, Homo sapiens, UniProt O14757); enzyme activity, inhibitor).
`CC[C@H](C)[C@H](NC(=O)[C@H](Cc1ccccc1)NC(=O)[C@H](CCC(=O)O)NC(=O)[C@H](CCCCN)NC(=O)[C@H](C)NC(=O)[C@H](C)NC(=O)[C@H](CCC(N)=O)NC(=O)CNC(=O)[C@H](CCC(=O)O)NC(=O)[C@H](CC(C)C)NC(=O)[C@H](Cc1ccc(O)cc1)NC(=O)[C@H](CO)NC(=O)[C@H](CO)NC(=O)[C@@H](NC(=O)[C@H](CC(=O)O)NC(=O)[C@H](CO)NC(=O)[C@@H](NC(=O)[C@H](Cc1ccccc1)NC(=O)[C@@H](NC(=O)CNC(=O)[C@H](CCC(=O)O)NC(=O)[C@H](C)NC(=O)[C@H](Cc1c[nH]cn1)NC[C@H](C)N)[C@@H](C)O)[C@@H](C)O)C(C)C)C(=O)N[C@@H](C)C(=O)N[C@@H](Cc1c[nH]c2ccccc12)C(=O)N[C@@H](CC(C)C)C(=O)N[C@H](C(=O)N[C@@H](CCCCN)C(=O)NCC(=O)N[C@@H](CCCNC(=N)N)C(N)=O)C(C)C` gave an EC50 of 0.00251 nM (Glucagon-like peptide 1 receptor (GLP1R, Homo sapiens, UniProt P43220); reporter gene, agonist, luciferase).
`O=C(CCCCCCC(=O)Nc1ccc([C@H]2O[C@@H](CSc3nc(-c4ccccc4)c(-c4ccccc4)o3)C[C@@H](c3ccc(CO)cc3)O2)cc1)NO` has a Kd of over 30200 nM (Histone deacetylase 5 (HDAC5, Homo sapiens, UniProt Q9UQL6); cell-free assay).
With `CC(C)(Oc1ccc(CCNC(=O)c2ccc(Cl)cc2)cc1)C(=O)O` the Kd was 30300 nM (Peroxisome proliferator-activated receptor gamma (PPARG, Homo sapiens, UniProt P37231); binding, ITC).
The Kd of `Cc1cnc(-c2ccc(-c3ccc(NC(=O)Nc4c(F)cc(F)cc4F)cc3F)c3c2C(=O)NC3)[nH]1` is reported as 3 nM (Discoidin domain-containing receptor 2 (DDR2, Homo sapiens, UniProt Q16832); binding, competition with immobilised ligand).
`CCCCCCCC/C=C\CCCCCCCC(=O)O[C@H](CC(=O)[O-])C[N+](C)(C)C` has an EC50 of 600 nM (Pantothenate kinase 3 (PANK3, Homo sapiens, UniProt Q9H999); enzyme activity, inhibitor, radiometric).
With `Cc1cc2nc3c(=O)[nH]c(=O)nc-3n(C[C@H](O)[C@H](O)[C@H](O)COP(=O)(O)OP(=O)(O)OC[C@H]3O[C@@H](n4cnc5c(N)ncnc54)[C@H](O)[C@@H]3O)c2cc1C` the Kd was 62 nM (YTH domain-containing family protein 2 (YTHDF2, Homo sapiens, UniProt Q9Y5A9); binding; lysate).
